# PMI act = phosphomannose isomerase (human) activation. activation factor at 20 µM. 0.005% of 190,000 active. AID 1214. P34949. purified human PMI, coupled resazurin fluorescence, 20 min; hits give high values; 1 = vehicle control, 0 substrate-free wells;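 active means activation factor of 2 or more at 20 µM, relative to plate controls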
# Target sequence (P34949 whole entry, looked up): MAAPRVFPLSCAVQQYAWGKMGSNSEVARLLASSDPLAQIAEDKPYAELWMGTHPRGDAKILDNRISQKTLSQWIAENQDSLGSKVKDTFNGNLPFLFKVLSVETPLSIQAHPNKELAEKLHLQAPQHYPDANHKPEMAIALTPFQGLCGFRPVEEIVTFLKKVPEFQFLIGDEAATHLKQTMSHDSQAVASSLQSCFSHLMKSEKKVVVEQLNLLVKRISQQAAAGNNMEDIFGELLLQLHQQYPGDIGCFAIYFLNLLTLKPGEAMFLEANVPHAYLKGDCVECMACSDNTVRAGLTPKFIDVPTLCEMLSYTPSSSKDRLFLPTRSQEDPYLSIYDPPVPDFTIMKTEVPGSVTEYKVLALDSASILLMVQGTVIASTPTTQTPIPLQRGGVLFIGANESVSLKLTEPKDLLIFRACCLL
# L major viab = Leishmania major promastigote growth inhibition. 9% of 200,000 active. AID 1063. Leishmania major promastigotes, resazurin fluorescence viability. inhibition, % at 10 µM; in the data active means inhibition above about 50%;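 further: promastigotes grown with compound for 44 hours at 28 °C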
# PMI act hi M6P = increases human PMI activity with near-saturating mannose 6-phosphate | 0.34% of 190,000 active | coupled PMI enzyme assay, resazurin fluorescence, 20 min; hits give high values; 1 = untreated enzyme, 0 = substrate-free blank | AID 1216 | P34949 | activation factor at 20 µM;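 active means activation factor of 2 or more at 20 µM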
#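 Test system: human PMI in coupled enzyme assay; Input: PMI at 15 ng/mL final; Medium: HEPES buffer, pH 7.4; Schedule: 20 min incubation at room temperature; Technique: resorufin fluorescence at Ex 544/Em 590 nm; Compound: 20 µM single dose; Probe or stimulus: Near-saturating mannose-6-phosphate, 1.0 mM.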
# HCT116 PTEN-null = growth suppressors of cells with PTEN tumor suppressor deletion | HCT116 PTEN-null viability, CellTiter-Glo, 60 h; hits give low values | viability, % at 10 µM | 1.2% of 140,000 active | AID 827;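 active means viability at or below a set limit, 4 SD under the median of all tested compounds, cut at about 3.7% in these data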;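 further: PTEN knockout HCT116 line with beta catenin targeted HCT116 as companion control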
# bCat KO growth = beta-catenin-lacking colon tumor cell growth suppression; 1.5% of 140,000 active; HCT116 beta-catenin knockout viability, CellTiter-Glo, 60 h; hits give low values; viability, % at 10 µM;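 active means viability at or under a set limit, the compound median less 4 SD, cut at about 6% in these data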
# Hits are given with their value; n = inactive; x = no result given. The list is not random: actives were taken first. Their share in the collection is about 9.6%.
SMILES,PMI act,L major viab,PMI act hi M6P,HCT116 PTEN-null,bCat KO growth
COC(=O)c1ccc(NC(=O)C2CCCN(S(=O)(=O)c3cnc[nH]3)C2)cc1 (stereo not drawn),n,n,n,n,n
O=C(NC1CCCCC1)c1ccc(Cn2cc(Cl)cn2)cc1,n,n,n,n,n
Cc1nc2ccc(F)cc2cc1C(=O)NC(C)C,n,n,n,n,n
Cn1c(O)c(C=Nc2ccc(Br)cc2)sc1=O,n,n,n,x,x
C#CCNC(=O)C1=C[C@@H](C2CCCCC2)C[C@@H](OCc2ccc(CO)cc2)O1,n,96,n,x,x
Cc1ccc(-n2nc(C)c(NC(=O)CCl)c2C)cc1,n,n,n,n,n
O=C(Cn1cnc2ccccc2c1=O)NCCC(=O)Nc1ccc2c(c1)OCO2,n,n,n,x,x
Cc1ccc(C2C3CSCC=C3C(C#N)=C(N)C2(C#N)C#N)cc1 (stereo not drawn),n,61,n,n,n
CSc1ccccc1C(=O)C1CCCN(Cc2cnn(-c3ccccc3)c2)C1 (stereo not drawn),n,73,n,x,x
Cc1ccc2c(c1)-c1ncc(C(=O)c3cc(Br)ccc3O)cc1CO2,n,n,n,x,x
N/C(=N\N=C\c1ccnc2ccccc12)SC1CC(=O)N(c2ccc(Br)cc2)C1=O (stereo not drawn),n,n,n,n,n
Oc1[nH]c2ccccc2c1N=Nc1ccc(C(F)(F)F)cn1,n,55.0,n,n,n
Cc1nc2cc(C(F)(F)F)ccc2n1C,n,n,n,x,x
CCn1c(=O)n(CC)c2cc(S(=O)(=O)NCCOc3ccccc3)c(C)cc21,n,99,n,n,n
Cc1ccc(NC(=S)Nc2ccc3nc(-c4ccccn4)c(-c4ccccn4)nc3c2)cc1C,n,72,n,n,n
C(=N\Nc1nc(N2CCCC2)nc(N2CCCC2)n1)/c1ccncc1,n,n,n,x,x
OC(COCc1ccc(Cl)cc1)CN1CCN(c2ccccn2)CC1 (stereo not drawn),n,n,n,n,n
OCCNCc1cc(Br)ccc1OCc1ccc(Cl)cc1,n,92.8,n,n,n
O=[N+]([O-])c1ccccc1Sc1nccn1Cc1ccccc1,n,n,n,n,n
CC1CN(CC(O)COc2ccc(C(=O)c3ccccc3)cc2)CC(C)O1 (stereo not drawn),n,79,n,n,n
Cn1c(=O)oc2cc(S(=O)(=O)N3CCN(Cc4ccc5c(c4)OCO5)CC3)ccc21,n,76,n,n,n
O=C(CC1Nc2ccccc2NC1=O)Nc1cc(Cl)cc(Cl)c1 (stereo not drawn),n,51,n,3.6,1.9
Nc1ncnc(Sc2ccc(Cl)cc2)c1[N+](=O)[O-],n,67,n,n,n
CCOc1ccc(N2C(=O)/C(=C/c3cc(OC)c(OC)c(OC)c3)N(CC(=O)OC)C2=S)cc1,n,100,n,n,n
O=C(CSc1nnnn1-c1ccccc1)CC(=O)Nc1ccc(Cl)cc1,n,n,n,n,n
SMILES,PMI act,L major viab,PMI act hi M6P,HCT116 PTEN-null,bCat KO growth
CCCCNC(=O)c1onc(CSc2cccc(C)c2)c1C(=O)O,n,n,n,n,n
CC1(C)CC(=O)C2=C(C1)OC(N)=C(C#N)C21C(=O)N(Cc2ccccc2Cl)c2ccccc21 (stereo not drawn),n,59,n,n,n
O=[N+]([O-])c1nn(-c2ccc3c(c2)OCCO3)n(O)c1=NCc1ccccc1Cl,n,82,n,n,n
c1cc(CNC2C3CC4CC(C3)CC2C4)ccn1 (stereo not drawn),n,83,n,x,x
Cc1cc(OCC(O)CN2C(C)CCCC2C)ccc1C(C)C (stereo not drawn),n,97,n,x,x
Cc1ccc(C(C[N+](=O)[O-])c2c(-c3ccccc3O)[nH][nH]c2=O)cc1 (stereo not drawn),n,100.4,n,3.6,3.5
O=C(c1ccccc1)N1CCN(CC#Cc2ccccc2)CC1,n,n,n,n,n
Cc1cc(C)nc(/N=C(\N)Nc2ccc(OCc3ccccc3)cc2)n1,n,100,n,x,x
COc1ccc(/C=C/C2=CCN(Cc3ccc(OC)cc3)CC2)cc1,n,91,n,x,x
COc1cc(/C=C/C(=O)OCC(=O)c2c[nH]c3ccccc23)ccc1OC(F)F,n,n,n,n,n
CSc1ccc(CN2CCCC(CO)(Cc3ccccc3)C2)cc1 (stereo not drawn),n,64,n,x,x
CCCC(C(=O)NCc1ccco1)N(C(=O)CNS(=O)(=O)c1ccc(Cl)cc1)C1CCCC1 (stereo not drawn),n,66.8,n,n,n
COc1ccc(CN2C(=O)Cc3c2nc(N)c2c(N)nc(N4CCCCC4)c(C#N)c32)cc1,n,n,n,n,n
CCn1c(CN2CCN(CCO)CC2)nc2ccccc21,n,n,n,x,x
CCOC(=O)c1ccc(NC(=O)c2cc(OC)c(OC)c(OC)c2Br)cc1,n,73.7,n,n,n
Cc1ccc(-c2csc3ncnc(-n4nnc5ccccc54)c23)cc1C,n,76,n,n,n
C=CCN1C(=O)N/C(=C/c2ccc(C)o2)C1=O,n,n,n,n,n
O=C(Nc1cccc(F)c1)N1CCN(C/C=C/c2ccccc2)CC1,n,68,n,n,n
Cc1ccccc1NC(=O)CSc1ccsc1[N+](=O)[O-],n,n,n,n,n
CCn1cc([N+](=O)[O-])c(C(=O)Nc2nc(-c3ccc(C)cc3)c(C)s2)n1,n,n,n,3.3,n
CN(C)CCNCc1ccc(OC2CCCC2)cc1,n,50,n,n,n
COC(=O)/C=C1/N/C(=N\c2nc(C)cc(C)n2)N(c2ccc(Cl)cc2)C1=O,n,50.2,n,n,n
O=c1[nH]c(CN2CCc3ccccc3C2)nc2ccccc12,n,n,n,n,n
Cc1ccc(-c2nn(CCC(=O)O)cc2CCC(=O)O)cc1,n,n,n,n,n
Fc1ccc(NC(=S)N2CCN(C/C=C/c3ccccc3)CC2)c(F)c1,n,81,n,x,x
SMILES,PMI act,L major viab,PMI act hi M6P,HCT116 PTEN-null,bCat KO growth
CN(C)CCOc1nc(-c2ccccc2)nc2c1oc1ccccc12,n,99.8,n,3.0,2.0
FC(F)Oc1ccccc1/C=N/n1cnc2ccccc21,n,n,n,x,x
Cc1ccc[n+](CC(=O)Nc2cc(C(F)(F)F)ccc2Cl)c1,n,n,n,n,n
CC(C)COc1ccc(C/C(N)=N/n2cnnc2)cc1,n,n,n,x,x
Nc1cc(=O)[nH]c(N2CCN(c3ccccc3)CC2)n1,n,n,n,x,x
CC1CCCc2sc3nc(N4CCN(CCO)CC4)n4ncnc4c3c21 (stereo not drawn),n,91,n,n,n
O=C(c1ccco1)N1CCN(C(c2ccc(F)cc2)c2nnnn2CC2CCCO2)CC1 (stereo not drawn),n,n,n,n,n
Cc1ccc2cccnc2c1N,n,n,n,x,x
CCCC1=NN(C(=O)C(=O)Nc2ccc(Br)cc2)C(O)(C(F)(F)F)C1 (stereo not drawn),n,n,n,x,x
COc1ccc(C(c2nnnn2C2CCCC2)N2CCc3ccccc3C2)cc1OC (stereo not drawn),n,60.4,n,n,n
Cc1ccc(Cl)cc1N1CCN(C(=O)c2cc3c(=O)n(C)c4ccccc4c3n2C)CC1,n,n,n,n,n
Cc1cc(=O)[nH]c(N/N=C/c2ccc(OC(=O)c3ccco3)cc2)n1,n,n,n,n,n
CN1CCN(C(CNS(=O)(=O)c2ccc(Cl)cc2)c2cccnc2)CC1 (stereo not drawn),n,n,n,n,n
COc1ccc(N(CC(=O)NCc2ccccc2)S(=O)(=O)c2c(C)nn(C)c2C)cc1,n,n,n,n,n
